“And” between values parts separate entries of the source, which are not always exact repeats. Equal entries are not always repeated.
How the values were obtained:
[1] = test system: Mus musculus; experiment: In vivo antileukemic activity towards P388 Murine Leukemia at a dose of 2.5 mg/kg, expressed as body weight change; assay type: functional
[2] = test system: Mus musculus; experiment: Antileukemic activity expressed as number of toxic deaths/total number of mice at dose 35.0 mg/kg tested in 6 animals; assay type: functional
[3] = test system: HT-29; experiment: Percent inhibition at G1 phase of cell cycle at a dose of 20 ng/mL after 72 hours of induction in HT-29/Mx cell line; assay type: functional; details: Homo sapiens, HT-29, 72 h
In short: (§1)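 HT29 or HT29/Mx cells were treated for 72 h, then fixed in 70% ice-cold ethanol. Cells were stained with PBS containing 30 μg/mL propidium iodide and 66 units/mL RNase A, and DNA content was measured by flow cytometry on at least 10^4 cells to give G1, S and G2/M fractions.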

[4] = test system: Mus musculus; experiment: In vivo antileukemic activity towards P388 Murine Leukemia at a dose of 2.5 mg/kg; assay type: functional
[5] = test system: Mus musculus; experiment: Tumor volume inhibition administered iv at a dose of 10 mg/kg to nude mice bearing sc Human ovarian carcinoma Xenografts; assay type: functional
In short: (§2)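 Swiss nude athymic mice carrying tumor fragments grafted sc in both flanks, 4–5 mice (8–10 tumors) per group. Tumor lines kept by sc passage. Dosing iv once weekly for 3 doses, starting at mean tumor volume ca. 80–100 mm3 (A2780, HT29/Mx: days 4, 11, 18; A2780/Dx: days 7, 14, 21). Diameters measured twice weekly; TV = d²×D/2. %TVI treated vs control assessed 3–10 days after last dose.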

[6] = test system: Mus musculus; experiment: Tumor volume inhibition administered iv at a dose of 20 mg/kg to nude mice bearing sc Human colon carcinoma Xenografts; assay type: functional; in short: as §2
[7] = test system: HT-29; experiment: Percent inhibition at G2/M phase of cell cycle at a dose of 100n g/mL after 72 hours of induction in HT-29 cell line; assay type: functional, Homo sapiens; in short: as §1
[8] = test system: Mus musculus; experiment: In vivo antileukemic activity towards P388 Murine Leukemia at a dose of 10.0 mg/kg; assay type: functional
[9] = test system: PC-3; experiment: In vitro Cytotoxic activity of compound in comparison with reference compounds in human cell line PC3; assay type: functional, cell-based
In short: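 Monolayer lines were used: A2780, A2780/Dx, DU145 and PC3 in RPMI 1640, LoVo and LoVo/Dx in Ham's F-12, and HT29 and HT29/Mx in McCoy's 5A, each with 10% FBS. Drug exposure was 72 h. […] Resistance index = IC50 in resistant / IC50 in sensitive line.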

[10] = test system: HT-29; experiment: Percent inhibition at G2/M phase of cell cycle at a dose of 20 ng/mL after 72 hours of induction in HT-29/Mx cell line; assay type: functional; details: Homo sapiens, HT-29, 72 h; in short: as §1
[11] = test system: Mus musculus; experiment: Antileukemic activity expressed as number of toxic deaths/total number of mice at dose 30.0 mg/kg tested in 6 animals; assay type: functional
[12] = test system: Mus musculus; experiment: Tumor volume inhibition administered iv at a dose of 6.7 mg/kg to nude mice bearing sc Human A2780/Dx Xenografts; assay type: functional, A2780 ADR; in short: as §2
[13] = test system: HT-29; experiment: Percent inhibition at S phase of cell cycle at a dose of 25 ng/mL after 72 hours of induction in HT-29 cell line; assay type: functional; details: Homo sapiens, HT-29, 72 h
In short: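 HT29 and mitoxantrone-resistant HT29/Mx colon adenocarcinoma monolayers in McCoy's 5A with 10% FBS and 1% 1 M Hepes, 37 °C, 5% CO2. Drug exposure 72 h. Cells then fixed in 70% ice-cold ethanol, washed twice and resuspended in PBS with 30 μg/mL propidium iodide and 66 units/mL RNase A. At least 10^4 cells per sample read for DNA content by flow cytometry. G1/S/G2M fractions reported as percentages.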

[14] = test system: Mus musculus; experiment: Toxic deaths at dose of 6.7 mg/kg (i.v.) to nude mice bearing sc Human A2780/Dx tumor Xenografts tested in 5 animals; assay type: functional; details: route intravenous
In short: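 Tumor fragments of A2780, A2780/Dx or HT29/Mx grafted sc in both flanks of Swiss athymic nude mice, 4–5 mice per group. Drug given iv once weekly on 3 days: days 4, 11, 18 (A2780, HT29/Mx) or days 7, 14, 21 (A2780/Dx). Dosing started at mean tumor volume 80–100 mm3. Toxic deaths recorded as deaths/total mice.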

`CN(C)CCNc1ccc2ncnc3c2c1C(=O)c1c(O)ccc(O)c1-3` showed a Body weight change [1] of 0.98 BWC, a Toxic deaths [2] of 5 and an inhibition at 0.02 µg/mL [3] of 58%. The “T/C (ratio of treated to control)” value [4] was 145%, the TVI [5] was 62% and 80% and the TVI [6] was 22%. For the same molecule, the Inhibition [7] was 57%, the “T/C (ratio of treated to control)” value [8] was 172% and 196% and the IC50 [9] was 11.6 nM. It also gave an inhibition at 0.02 µg/mL [10] of 31%, a Toxic deaths [11] of 2 and a TVI [12] of 46%. The inhibition at 0.025 µg/mL [13] was 19% and the Toxic deaths [14] was 0.
